# This is a sample that favours compounds with a hit; in the whole collection about 3.1% have one here.
# LEDGF integ inh: blocks HIV-1 LEDGF/p75-dependent DNA integration; TR-FRET IN-LEDGF/p75 DNA integration, Eu/Cy5; inhibition, % at 3.7 µM; 370,000 tested, 0.64% active;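 active = inhibition above the screen-wide mean plus 3 SD, cut at about 13% in these data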;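 also: signal is the Cy5 over europium emission ratio at 671 and 618 nm; 0% = plate median of compound wells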
# UHRF1 binding: human UHRF1 methylated DNA binding inhibitors; Q96T88; AID 687016; 370,000 tested, 0.75% active; UHRF1 binding to methylated oligo, TR-FRET; inhibition, % at 4.4 µM;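 also: UHRF1 SRA domain binding a hemimethylated CpG hairpin DNA probe; 0% = median of test compound wells and 100% = reference inhibitor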
# ATG4B inhibitor: blocks human ATG4B protease cleavage of LC3 substrate; Q9Y4P1; ATG4B cleavage of LC3-PLA2, NBD-HPC fluorescence, 1 h; 340,000 tested, 0.51% active; inhibition, % at 8.33 µM; in the data active = inhibition above about 40%
# Target sequence (Q9Y4P1 whole entry, looked up): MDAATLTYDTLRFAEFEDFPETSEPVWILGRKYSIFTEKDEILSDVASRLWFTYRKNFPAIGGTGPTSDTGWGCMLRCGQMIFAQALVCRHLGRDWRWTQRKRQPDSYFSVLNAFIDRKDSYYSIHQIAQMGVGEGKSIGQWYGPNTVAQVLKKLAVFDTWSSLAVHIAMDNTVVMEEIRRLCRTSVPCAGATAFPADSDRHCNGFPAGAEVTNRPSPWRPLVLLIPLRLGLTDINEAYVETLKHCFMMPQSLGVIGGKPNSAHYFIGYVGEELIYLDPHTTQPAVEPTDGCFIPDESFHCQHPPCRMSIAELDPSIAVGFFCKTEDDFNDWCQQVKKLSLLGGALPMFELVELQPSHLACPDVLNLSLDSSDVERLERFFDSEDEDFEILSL
# MBD2 inh: MBD2-methylated oligo binding inhibition. Q9UBB5. TR-FRET, MBD2 binding to methylated oligonucleotide. inhibition, % at 4.4 µM. 370,000 tested, 0.31% active; in the data active = inhibition above about 13%
# CSN inh: blocks human CSN-mediated cullin deneddylation; Q92905; Purified CSN, SCF-Nedd8-OG deneddylation, fluorescence polarization; inhibition, % at 12.5 µM; 360,000 tested, 0.38% active; AID 651999;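 active = pattern-corrected inhibition above about 35%, with an unprinted fluorescence ratio check between 0.5 and 1.5, limit read from the data, passing the limit was not always enough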;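 also: 0% = enzyme with substrate and 100% = substrate without enzyme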
#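 Assay system: purified human Csn5 enzyme expressed in HEK293T cells; measure: % inhibition; also added: SCFSkp2-Nedd8OG substrate at 10 nM final; technique: fluorescence polarization; times: reaction 90 min, room temperature; medium: Tris buffer pH 7.5, NaCl, DTT, Tween-20, trehalose, ovalbumin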
# rCAG RNA binder: molecules binding r(CAG) RNA repeats; 370,000 tested, 1.3% active; r(CAG) RNA repeat, TO-PRO-1 dye displacement fluorescence; inhibition, % at 3 µM; AID 651821;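 active = inhibition above the plate cutoff, the mean of all test compounds on that plate plus 3 SD, cut at about 35% in these data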;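 also: 0% = DMSO alone and 100% = 100 µM mitoxantrone as full dye displacement; higher means more dye released from RNA so lower well fluorescence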
# rCAG bind conf: r(CAG) RNA repeat binding, confirmation; 4,300 tested, 70% active; shares compounds with rCAG RNA binder; TO-PRO-1 dye displacement fluorescence; inhibition, % at 3 µM; AID 652065;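 active = inhibition above a per-plate cutoff, the mean inhibition of sample wells plus 3 SD, cut at about 35% in these data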;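 also: loss of TO-PRO-1 fluorescence as compound displaces dye from 1x1 AA loop RNA; 0% = DMSO only wells and 100% = 100 µM mitoxantrone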
# DNA CAG counter: DNA CAG dye complex inhibition counter-screen. 4,300 tested, 94% active. shares compounds with rCAG RNA binder. inhibition, % at 3 µM. AID 652068. d(CAG) DNA oligo TO-PRO-1 dye displacement, fluorescence;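 active = inhibition above its plate's cutoff, the mean test-well inhibition plus 3 SD, cut at about 4.8% in these data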;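 also: 0% = DNA dye mix with DMSO and 100% = 100 µM mitoxantrone; hits displace the dye from DNA and so lower well fluorescence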
# dCAG dye DR: disrupts DNA CAG TO-PRO-1 complex in dose response | shares compounds with rCAG RNA binder | DNA CAG/GTC duplex TO-PRO-1 dye displacement fluorescence | IC50, µM | AID 686960 | 250 tested, 20% active; in the data active = IC50 below about 10 µM
# CSN deneddyl val: Csn5 (human) deneddylation inhibition, single-concentration validation. inhibition, % at 16.6 µM. 540 tested, 62% active. Csn5 deneddylation of SCF-Nedd8OG, fluorescence polarization, 90 min. shares compounds with CSN inh; in the data active = inhibition above about 50%;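 also: 0% = DMSO with enzyme and 100% = no enzyme wells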
# MMP-2 counter: counter-screen for CSN deneddylation inhibitors: human MMP-2 inhibition; recombinant MMP-2, FRET substrate fluorescence, 60 min; inhibition, % at 16.6 µM; 540 tested, 33% active; shares compounds with CSN inh;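 active = corrected plate-normalized z-score of 5 or more, or -5 or less, or inhibition of 15% or more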;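 also: plate controls were DMSO wells with enzyme for no effect and buffer wells lacking MMP-2 for full effect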
# Thrombin counter: blocks bovine thrombin in a CSN deneddylation counter-screen; inhibition, % at 16.6 µM; 540 tested, 49% active; bovine thrombin cleavage of Ub4-pepOG, fluorescence polarization; shares compounds with CSN inh;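 active = inhibition at or above a set limit, with a fluorescence interference ratio between 0.5 and a set maximum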
# UHRF1 DNA bind: inhibits human UHRF1 binding to methylated oligonucleotide, MBD2 counter-screen; shares compounds with MBD2 inh; TR-FRET; inhibition, % at 4.4 µM; 1,000 tested, 25% active; AID 720530;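 also: UHRF1 SRA domain binding a labeled hemimethylated CpG hairpin DNA; 0% = vehicle only and 100% = reference inhibitor with vehicle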
# MBD2 DBD conf: MBD2-DBD methyl-DNA binding inhibition, TR-FRET confirmation; TR-FRET MBD2-DBD binding to methylated oligonucleotide; inhibition, % at 4.4 µM; AID 720531; 1,000 tested, 26% active; shares compounds with MBD2 inh; in the data active = inhibition above about 14%
# IN multimer up: counter-screen for LEDGF/p75 integration inhibitors: HIV-1 integrase multimerization activators; TR-FRET HIV-1 integrase multimerization, biochemical; 2,000 tested, 17% active; activation, % at 7.7 µM; shares compounds with LEDGF integ inh; in the data active = activation above about 8.9%
# TRFRET interf: counter-screen for LEDGF/p75 integration inhibitors: TR-FRET optical interference. inhibition, % at 7.7 µM. 2,000 tested, under 10 active. TR-FRET optical interference counterscreen, HIV-1 IN multimerization. shares compounds with LEDGF integ inh;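 active = inhibition above the mean over all tested compounds plus 3 SD, which no compound reached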;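 also: 0% = integrase with antibodies and DMSO and 100% = antibodies without integrase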
# LEDGF integ conf: LEDGF/p75-dependent HIV-1 integration inhibition, confirmation. shares compounds with LEDGF integ inh. TR-FRET LEDGF/p75-dependent HIV-1 integration, biochemical. inhibition, % at 3.7 µM. 2,000 tested, 36% active; in the data active = inhibition above about 14%
# Starred values were filed as active, the others as inactive; i = inactive; · = no result shown. Rule as the data show it, unless noted: active = inhibition above about 21%; inactive = the rest.
SMILES,LEDGF integ inh,UHRF1 binding,ATG4B inhibitor,MBD2 inh,CSN inh,rCAG RNA binder,rCAG bind conf,DNA CAG counter,IN multimer up,TRFRET interf,LEDGF integ conf,others
O=C1c2ccccc2C(=O)c2c(NCc3cccnc3)cccc21,-1,-2,-2,1,2,7,·,·,·,·,·,
Cc1n[nH]c(C)c1S(=O)(=O)NCCc1ccccc1,0,1,·,-4,·,1,·,·,·,·,·,
O=C(Nc1cccc(Cl)c1Cl)c1cc(S(=O)(=O)NCCc2ccccc2)ccc1F,7,2,-6,0,-13,7,·,·,·,·,·,
CC(=O)Nc1ccc(S(=O)(=O)Nc2nc3ccccc3nc2Nc2ccc(C(=O)O)c(O)c2)cc1,26*,26*,15,2,52,47*,45*,13*,23*,-117,29*,
CCOc1ccc(C(=O)NCC(=O)Nc2ccc3c(c2)OCO3)cc1OCC,6,-3,-10,0,-5,0,·,·,·,·,·,
CCOC(=O)[C@]12CCCC=C1N(CCCOC)C(=O)[C@@H]2CC(=O)N1CCCCC1,-3,0,·,4,·,2,·,·,·,·,·,
C[C@@H]1[C@H](O)[C@@H](C)/C=C/C=C/C=C/C=C/C=C/C=C/C=C/[C@H](OC2O[C@H](C)[C@@H](O)[C@H](N)[C@@H]2O)C[C@@H]2O[C@](O)(C[C@@H](O)C[C@@H](O)[C@H](O)CC[C@@H](O)C[C@@H](O)CC(=O)O[C@H]1C)C[C@H](O)[C@H]2C(=O)O (stereo partly specified),32*,8,·,5,·,41*,44*,14*,0,2,78*,dCAG dye DR=>30
Cc1cc(-c2csc(NC(=O)c3ccc(=O)[nH]c3)n2)c(C)n1Cc1ccco1,63*,9,-6,10,40*,29,·,·,11*,-58,43*,CSN deneddyl val=98*;MMP-2 counter=8;Thrombin counter=-1
O=C(NC(Cc1ccccc1)C(=O)O)/C(=C\c1ccco1)NC(=O)c1ccc(Br)cc1 (stereo unspecified),22*,7,11,1,9,37*,34,8.2*,0,-2,-2,
COc1ccc(-n2c(COc3ccc(Cl)cc3)nnc2SCC(=O)c2ccc(-c3ccccc3)cc2)cc1,6,3,·,0,·,7,·,·,·,·,·,
CCOc1ccc(/C=C(\C(=O)O)c2ccc(S(=O)(=O)N3CCOCC3)s2)cc1OC,-2,2,-4,2,0,10,·,·,·,·,·,
C=CC[C@@H]1NN2C(=O)[C@@H](C)[C@@H]3c4ccccc4C=NN3[C@@H]2c2ccccc21,0,1,·,0,·,10,·,·,·,·,·,

# High-throughput results deposited in PubChem by several laboratories.
